Measured values collected from several papers.
Protocols differ between the studies behind these lines.
Target: Tyrosine-protein kinase Fgr (FGR, Homo sapiens, UniProt P09769)

Structure (SMILES) | effect on | technique | tested at | remaining binding
FC(F)(F)Oc1cccc(-c2cnc3ccc(-c4ccncc4)nn23)c1 | cell-free assay | competition with immobilised ligand | 5 µM | 69%
O=C(c1ccc(Nc2ncc(Cl)c(-c3cc4ccccc4s3)n2)cc1)N1CCC(N2CCCC2)CC1 | cell-free assay | competition with immobilised ligand | 1 µM | 92%
CNC(=O)[C@@H]1CC[C@@H](n2c(-c3ccc4cnccc4c3)nc3ccc(C(=O)NCc4cccc(C(N)=O)c4)cc32)C1 | binding | competition with immobilised ligand | 1 µM | 100%
CN(CCCC(F)(F)F)c1nccc(-c2cnn3ncccc23)n1 | binding |  | 1 µM | 85%
CCN1CCN(Cc2ccc(C(=O)Nc3ccc(C)c(Oc4ccc5c(c4)CC(=O)N5)c3)cc2C(F)(F)F)CC1 | binding | competition with immobilised ligand | 1 µM | 68%
C[C@H]1CCN(c2nccc(-c3cnn4ncccc34)n2)C1 | binding |  | 1 µM | 100%
CCC(=N\O)/C(C)=C/c1ccc(F)cc1 | cell-free assay | competition with immobilised ligand | 1 µM | 67%
CN(C)c1nccc(-c2cnc3ncccn23)n1 | binding |  | 1 µM | 100%
O=C(c1ccc(Nc2nccc(-c3cc4ccccc4s3)n2)cc1)N1CCC(N2CCCC2)CC1 | cell-free assay | competition with immobilised ligand | 1 µM | 93%
COc1cnc(Nc2cccc(S(N)(=O)=O)c2)nc1N1CCN(c2ccccc2)C(=O)C1 | binding | competition with immobilised ligand | 1 µM | 100%
CN(C)c1ncc(F)c(-c2cnn3ncccc23)n1 | binding |  | 1 µM | 88%
CCS(=O)(=O)c1cc2cc(C[C@](O)(CC(C)(C)c3ccc(F)cc3C(N)=O)C(F)(F)F)[nH]c2cn1 | cell-free assay | competition with immobilised ligand | 1 µM | 100%
O=C(Nc1c[nH]nc1C(=O)NC1CCNCC1)c1cc(F)cc(F)c1 | binding | competition with immobilised ligand | 1 µM | 100%
C[C@H](c1cccc(C#N)c1)n1cc(Cl)cc(C(N)=O)c1=N | cell-free assay | competition with immobilised ligand | 1 µM | 80%
Nc1ncc2c(n1)-c1c([nH]c3ccc(C#CC4CC4)cc13)CCCC2 | binding | competition with immobilised ligand | 1 µM | 100%
CC(=O)Nc1c(C(C)=O)c(=O)n(C)c2nc(-c3ccc(Cl)cc3Cl)c(-c3ccc(Cl)cc3)cc12 | cell-free assay | competition with immobilised ligand | 1 µM | 100%
F[C@@H]1CCN(c2nccc(-c3cnn4ncccc34)n2)C1 | binding |  | 1 µM | 81%
C[C@@H]1CN(c2cc(-c3nn(C)c4ccc(OC5(C)CC5)cc34)ncn2)C[C@H](C)O1 | cell-free assay | competition with immobilised ligand | 1 µM | 90%
CN(C)c1nccc(-c2cnn3ncccc23)n1 | binding |  | 1 µM | 100%
O=C(c1ccc(Nc2ncc(Cl)c(-c3ccc(Cl)s3)n2)cc1)N1CCC(N2CCCC2)CC1 | cell-free assay | competition with immobilised ligand | 1 µM | 96%
O=C(NCc1ncc(C(F)(F)F)cc1Cl)c1ccc2c(c1)C1(CCS(=O)(=O)CC1)[C@H](C1CC1)N2S(=O)(=O)c1ccc(F)cc1 | cell-free assay | competition with immobilised ligand | 1 µM | 100%
